Reference: the EternaBench riboswitch data

Test system: MS2 coat protein
Test: apparent Kd, MS2 coat protein; higher = weaker binding; RNA-MaP array; FMN 200 µM where present
Summary of the method: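 Apparent Kd: the median of filtered binding-curve fits from single clusters. Designs were transcribed on Illumina sequencing-chip clusters by stalled E. coli RNA polymerase and titrated with SNAP-549-labelled MS2 coat protein from 0.7 or 1.5 nM, doubling to 3 µM, in 100 mM Tris-HCl pH 7.5, 80 mM KCl, 4 mM MgCl2, BSA, DTT, yeast tRNA and Tween-20. Each series ran without and then with constant ligand, and green signal was normalised to red-channel RNA signal and control-cluster median Fmax.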

[1] = designed as: OFF switch for flavin mononucleotide, no ligand
[2] = ligand present: flavin mononucleotide, designed as: OFF switch for flavin mononucleotide
[3] = designed as: ON switch for flavin mononucleotide, no ligand
[4] = ligand present: flavin mononucleotide, designed as: ON switch for flavin mononucleotide

UAUAUAUAGUAAGGAUAUAUAUUUUUUUUAUAAAUAGAAGGUACAGACAUGAGGAUCACCCAUGUUAUAAUAUGGACAUGUGGA
apparent Kd [1]: 101 nM | apparent Kd [2]: 101 nM

AUCAGCUCGUCAGGAUAUACGUCACUGCUUCGGCAGUGUGGUAAGAUAACAUGAGGAUCACCCAUGUAGAAGGGACGAGCUGAU
apparent Kd [1]: 6.3 nM | apparent Kd [2]: 12.1 nM

GCACAUGAUACAGGAUAUGUUUAGGAUUUUAUAUACAGUUAUUUUAUUUUGACAGAAGGGUAUACAUGAGGAUCACCCAUGUGC
apparent Kd [1]: 87.2 nM | apparent Kd [2]: 58.1 nM

AUCUAAGAAUUAAUUGUGACAGUGAGAAGGCUAUAGUUUGUGACCGACAUGAGGAUCACCCAUGUAGAGGAUAUCACUAGCUAC
apparent Kd [1]: 39.9 nM | apparent Kd [2]: 253 nM

UAGAUGUGAGGAUAUACGUAGAUGCAGGUUCGUGUGGUGCUACAUGAGGAUCACCCAUGUAGAAGGCACGUCUU
apparent Kd [1]: 19.3 nM | apparent Kd [2]: 20.2 nM

GUAGCUAUCGGAGGAUAUUCAUACCGGAUACGGACAUGAGGAUCACCCAUGUCGCGAAAGCGUUGGGAGAAGGCCGAUAGCUAC
apparent Kd [3]: 89.2 nM | apparent Kd [4]: 20.4 nM

GAGAUGUGAGGAUAUCUAGACCAUGGAAAAGCCACGGUCCGAGAGAAGGCACAUGAGGAUCACCCAUGUGAUGA
apparent Kd [1]: 45.9 nM | apparent Kd [2]: 171 nM

CGGAAUUGUACAGGAUAUGAGGGUACCUGAGCCUCAGAAGGGUAGACCGACAUGAGGAUCACCCAUGUAUGCGGAUAACGUCCG
apparent Kd [3]: 1180 nM | apparent Kd [4]: 592 nM

UUUUUGUGAGGAUAUCAGUAGUAGAACAAUAGUACUACUACUGAGAAGGCACAUGAGGAUCACCCAUGUUUCUC
apparent Kd [1]: 50.2 nM | apparent Kd [2]: 294 nM

AUUUCGUUAGCAGGAUAUGGACAGGCCUGUCCGUAUUGAGUCAGUAACAUGAGGAUCACCCAUGUCCAGAAGGGCUCGAAGUAG
apparent Kd [1]: 8.06 nM | apparent Kd [2]: 13.9 nM

CUUCUGUGAGGAUAUGUUAGCUCCCGGCAUGUCGCUGGGAGACAGAAGGCACAUGAGGAUCACCCAUGUGGGCG
apparent Kd [1]: 34 nM | apparent Kd [2]: 161 nM

CAGGUAGACUGAGGAUAUACAAUAAAGACCUAGUCUAUCUAGGUCCCUACAUGAGGAUCACCCAUGUAGAAGGCAGUCUGCCUG
apparent Kd [1]: 15.9 nM | apparent Kd [2]: 20.5 nM

CCUUCACAUGAGGAUCACCCAUGUCCUAGUCCGUCAGGAUAUAGCCUGCAUCCGCUGUGGCUAGAAGGGACUGCUG
apparent Kd [3]: 135 nM | apparent Kd [4]: 207 nM

GCUGACGAUGUAGGAUAUCUCGACGAUAAGUCGAGAGAAGGACAUGAGGAUCACCCAUGUAAACUCGCGUCAGCGAGGAAACUC
apparent Kd [1]: 17.9 nM | apparent Kd [2]: 20.1 nM

AUCACAGCCACAGGAUAUCCACAUGAGGAUCACCCAUGUUACCGAAGGGUAGGAGAAGGGUGGCGCUCGUUGCGGACGAUGAAU
apparent Kd [3]: 121 nM | apparent Kd [4]: 15.1 nM

GGAGCCGGUACUGAGGAUAUUCAUAUUAAAACAUGAGGAUCACCCAUGUAGGCCAGAAGGCCUUGGGAGAAGGCAGACCAGCUCG
apparent Kd [3]: 391 nM | apparent Kd [4]: 26.7 nM

GGUUGGCGAGGAUAUACAUGAGGAUCACCCAUGUGGUCCUGUGGCUGAAAAAACCUUUGUAGAAGGCGCGGGUC
apparent Kd [1]: 197 nM | apparent Kd [2]: 262 nM

UGAAUGGUGAUAGGAUAUACAUGAGGAAUCCUCGUAGAAGGAUCACGACAUGAGGAUCACCCAUGUAGCCGUCCGUAGACGGCC
apparent Kd [3]: 227 nM | apparent Kd [4]: 470 nM

GCCAGUUAUGUAGGAUAUGCGCAGCGAGCCUGAGCAGAAGGACAUGAGGAUCACCCAUGUGUUGCGGUUUGAGUACUGAUCGCU
apparent Kd [1]: 24.6 nM | apparent Kd [2]: 130 nM

GGAUAGGACAGAGGAUAUACGUGCUAGAGAUACUAGCUAAUAAUCCUUACAUGAGGAUCACCCAUGUAGAAGGCUGUCCUAUCG
apparent Kd [1]: 20 nM | apparent Kd [2]: 45.1 nM

GCUGUCGCAUGAGGAUAUGGUCAGCUUUGCUGACCAGAAGGCAUGUCAAUAGACAUGAGGAUCACCCAUGUGGUUAGGGCGGCU
apparent Kd [3]: 1030 nM | apparent Kd [4]: 93.5 nM

AUCAGCUCGUCAGGAUAUACGUCACUGCGUCAGCAGUGUGCUAAGAUCACAUGAGGAUCACCCAUGUAGAAGGGACGAGCUGAU
apparent Kd [1]: 5.83 nM | apparent Kd [2]: 22.1 nM

GUCCUUUCUGAGGAUAUUAUCUGGUUCGAUUGAUAAGAAGGCAGUACAUGAGGAUCACCCAUGUGGGUCGUCUG
apparent Kd [1]: 31.6 nM | apparent Kd [2]: 69.5 nM

CCACUGUCAGGAUAUCGUGCAUAAGCGAUUACAUUUAUGUGCGAGAAGGGACAUGAGGAUCACCCAUGUAAUCG
apparent Kd [1]: 528 nM | apparent Kd [2]: 368 nM

UUGUUACAUGAGGAUCACCCAUGUGAGGAUAUGGUUCGGUACUGUCCUGUCGCGUACUCCAGAAGGCACAUGUU
apparent Kd [1]: 63.6 nM | apparent Kd [2]: 182 nM

GUAGCUAUCGGAGGAUAUUCCUUGCGGAAACGCACAUGAGGAUCACCCAUGUAAAUAAAUAAUUGGGAGAAGGCCGAUAGCUAC
apparent Kd [3]: 45 nM | apparent Kd [4]: 14.9 nM

UGGUACAUCGGAGGAUAUCAUGUAAAUACAUGAGGAUCACCCAUGUCGUACGAGAGUACGGAGAUUGAGAAGGCCGAUGUACCU
apparent Kd [3]: 25.7 nM | apparent Kd [4]: 15 nM

CUCUUGUAAGGAUAUCUGACAAGUGACGAAAGUCACAGUUCAGAGAAGGUACAUGAGGAUCACCCAUGUAGAAC
apparent Kd [1]: 76.7 nM | apparent Kd [2]: 64.4 nM

CCAUGACCGGAGAAGGCAGUUUGUGGGCCUGUUCCUGUCGGAUACAUGAGGAUCACCCAUGUACCUGAGGAUAUCUGGUCGCAG
apparent Kd [1]: 5.06 nM | apparent Kd [2]: 6.13 nM

GUAAGCGUAGGAUAUACAUGAGGAUCACCCAUGUCAGUUUUGCACUCUCGGGUGUGCUGUAGAAGGGCGUUACU
apparent Kd [1]: 172 nM | apparent Kd [2]: 208 nM

UAAUAAUAAUAAUAGCAGUUACAUGAGGAUCACCCAUGUAUAUAGGAUAUCGUCAGGAAUACUGACGAGAAGGAUAUACUCUGC
apparent Kd [1]: 21.9 nM | apparent Kd [2]: 26.2 nM

CAGAAGUCAGGAUAUCCUGCUCGUCACUUGCGUGAUGAGUAGGAGAAGGGACAUGAGGAUCACCCAUGUAAAGG
apparent Kd [1]: 144 nM | apparent Kd [2]: 411 nM

UGUGCUGAAGGAUAUGCGUAAGCUCGGUGACGAGCAGAUCUACAUGAGGAUCACCCAUGUAGAAGGUCAGUACU
apparent Kd [1]: 16 nM | apparent Kd [2]: 18.4 nM

CAGGUAGACUGAGGAUAUACAAUAAGACCUAGUCUAUCUAGGUCCCUCACAUGAGGAUCACCCAUGUAGAAGGCAGUCUGCCUG
apparent Kd [1]: 51.5 nM | apparent Kd [2]: 636 nM

CAUCUGGUGCAGAAGGGACAUAGGGUCCUUUGGUCGCUAAGUAUCCCACAUGAGGAUCACCCAUGUCAGGAUAUGUAUCUGGAU
apparent Kd [1]: 15.9 nM | apparent Kd [2]: 30.1 nM

GCUGACGAUGUAGGAUAUCAGUAUAAUAAAUACUGAGAAGGACAUGAGGAUCACCCAUGUAAACUCCGUCAGCAGAGGAAACUC
apparent Kd [1]: 19.6 nM | apparent Kd [2]: 24.1 nM

GGGUUCAUGUAAGGAUAUGUAUUGUUAAUCGGAGCAGAAGGUACAUGAGGAUCACCCAUGUCAACCUAGAGCAGGGCUUUUUAG
apparent Kd [1]: 27 nM | apparent Kd [2]: 110 nM

GCGUCAGAAUUAAUUGUGACAUACAGAAGGCAAUAGUUAAUUUCAGACAUGAGGAUCACCCAUGUUGAGGAUAUGUAGAGAAUC
apparent Kd [1]: 11.8 nM | apparent Kd [2]: 10.5 nM

AGCAUGGUAGGAUAUACGGAGCAUUAGGGUUUGUUGUGUGGACAUGAGGAUCACCCAUGUAGAAGGGCCGUGCA
apparent Kd [1]: 47 nM | apparent Kd [2]: 64.2 nM

GUGACGAUGUAAGGAUAUGCUGAGGAUAACUCAGCAGAAGGUACAUGAGGAUCACCCAUGUAAAUAAUAAGAAAUAAACGUCAC
apparent Kd [1]: 16.6 nM | apparent Kd [2]: 24.1 nM

AAAACCAGAGGAUAUGCGCAUAGAUCAGACUUUGUUUCUUAACAUGAGGAUCACCCAUGUAGAAGGCUGUAAAA
apparent Kd [1]: 17.3 nM | apparent Kd [2]: 15.4 nM

GAUUCGGGAGGAUAUACAUGAGGAUCACCCAUGUGUUUUUUGUGUGUUAUGUUAUCAUGUAGAAGGUUUGGGUC
apparent Kd [1]: 286 nM | apparent Kd [2]: 260 nM

CCGGGCAUCGGCCCAUCUAGGCGAAGAAGGGACACGGCCAAGAUCUCACAUGAGGAUCACCCAUGUCAGGAUAUUUGGUUGGAU
apparent Kd [1]: 6.56 nM | apparent Kd [2]: 10.3 nM

UUGAAUUAAAAGGAUAUGGGAGUCGAUAGACACCCAGAAGGUUUAACAUGAGGAUCACCCAUGUGUCCUAUCAA
apparent Kd [1]: 23.1 nM | apparent Kd [2]: 31.4 nM

ACAUUAGUACCACAUGUAUUACAUGAGGAUCACCCAUGUAACUAGGAUAUGUAUUAGAAUUUACAACAGAAGGAGUUAAUAUGU
apparent Kd [1]: 9.8 nM | apparent Kd [2]: 11.9 nM

AACAGUAGAGGAUAUACAUGAGGAUCACCCAUGUGAGAAUUACGUGGCGUACCACGAAGUAGAAGGCUACUGGA
apparent Kd [1]: 61.3 nM | apparent Kd [2]: 302 nM

UUAGGACGAAACAUGAGGAUCACCCAUGUGUUAUAAUUAAUAUAGGAUAUGUUUAUACUUUUUGGGCAGAAGGAUGAUAAUGCU
apparent Kd [3]: 19.7 nM | apparent Kd [4]: 15.4 nM

UCGUAUAAGGGCAUUACACAUGAGGAUCACCCAUGUACGUUAGAGGAUAUGCAUUCCAGUCGAACGUAGAAGGCUAGAGAAGGG
apparent Kd [1]: 118 nM | apparent Kd [2]: 117 nM
